Series [1] relates to Mus musculus. The experiment in a line: Effect of compound on total white blood cell count in BDG1 male mice, after intraperitoneal administration at a dose of 25.6 mg/kg on day 5 (highest dose was twice the optimal dose). The series is classed as functional.
Series [2] concerns Mus musculus. The experiment in a line: Effect of compound on total white blood cell count in BDG1 male mice, after intraperitoneal administration at a dose of 12.8 mg/kg on day 7. The series is classed as functional. The essentials: (§1)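 Single ip dose given on day 0 to BDG1 male mice over a descending dose series. Total white blood cell count is expressed as % change from untreated control on days 3, 5 and 7. Significance is flagged at p ≤ 0.05 and p ≤ 0.01.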

The test system of series [3] is Mus musculus. The experiment in a line: Effect of compound on total white blood cell count in BDG1 male mice, after intraperitoneal administration at a dose of 25.6 mg/kg on day 7 (highest dose was twice the optimal dose). The series is classed as functional.
Series [4] in a line: Therapeutic ratio is expressed as ratio of optimal dose and minimum effective dose. The series is classed as ADME. Conditions: mouse; read-out: TR. In short, it runs like this: (§2)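 10⁶ P-388 ascites cells implanted ip in CDF₁ female mice. Six mice per dose, 10 saline-injected controls, and a concurrent mitomycin C reference group. %T/C = median survival time of treated/control × 100. MED is the lowest dose giving %T/C > 125. Therapeutic ratio = optimal dose/MED.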

In series [5] the test system is Mus musculus. Briefly: Effect of compound on total white blood cell count in BDG1 male mice, after intraperitoneal administration at a dose of 12.8 mg/kg on day 5. The class given is functional. In short, it runs like this:
(§3)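 BDG₁ male mice received a single ip dose on day 0. The dose series topped out at the LD₅₀ level, or at twice the optimal dose for some agents. Total white blood cell count was taken on days 3, 5 and 7 and expressed as % change from untreated controls. Significance was set at p ≤ 0.05 or p ≤ 0.01.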

Series [6] concerns Mus musculus. The experiment in a line: Effect of compound on total white blood cell count in BDG1 male mice, after intraperitoneal administration at a dose of 25.6 mg/kg on day 3 (highest dose was twice the optimal dose). The series is classed as functional.
For series [7], the system named is Mus musculus. Briefly: Antitumor activity against P-388 murine leukemia cells in CDF1 female mice after intraperitoneal administration at the specified optimal dose of 12.8 mg/kg. The series is classed as functional.
For series [8], the system named is Mus musculus. The experiment in a line: Effect of compound on total white blood cell count in BDG1 male mice, after intraperitoneal administration at a dose of 12.8 mg/kg on day 3. The class given is functional. The essentials:
as §3

The subject of series [9] is Mus musculus. Briefly: Minimum effective dose that show activity against P-388 murine leukemia cells in CDF1 female mice, after intraperitoneal administration (optimal dose is 12.8 mg/kg). The following applies: P388, ip, read-out: MED. The class given is functional. The essentials: as §2
The subject of series [10] is Mus musculus. Briefly: Effect of compound on total white blood cell count in BDG1 male mice, after intraperitoneal administration at a dose of 2.24 mg/kg on day 3. The class given is functional. In short, it runs like this:
as §1

Series [11] relates to Mus musculus. Briefly: Effect of compound on total white blood cell count in BDG1 male mice, after intraperitoneal administration at a dose of 3.98 mg/kg on day 7. The series is classed as functional. In short, it runs like this: as §1
For series [12], the system named is Mus musculus. Briefly: Effect of compound on total white blood cell count in BDG1 male mice, after intraperitoneal administration at a dose of 2.24 mg/kg on day 7. The class given is functional. In short, it runs like this: as §1
In series [13] the test system is Mus musculus. The experiment in a line: Effect of compound on total white blood cell count in BDG1 male mice, after intraperitoneal administration at a dose of 5.3 mg/kg on day 5. The series is classed as functional. The essentials: (§4)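 Single ip dose given on day 0 to BDG₁ male mice. Total white blood cell count measured on days 3, 5 and 7, expressed as % change from control. Highest dose was at the LD₅₀, or at twice the optimal dose where so footnoted. Significance reported at p ≤ 0.05 and p ≤ 0.01. D marks death of one or more mice.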

In series [14] the test system is Mus musculus. The experiment in a line: Effect of compound on total white blood cell count in BDG1 male mice, after intraperitoneal administration at a dose of 3.98 mg/kg on day 3. The series is classed as functional. The essentials: as §1
The test system of series [15] is Mus musculus. Briefly: Effect of compound on total white blood cell count in BDG1 male mice, after intraperitoneal administration at a dose of 2.98 mg/kg on day 5. The series is classed as functional. The essentials:
as §1

The subject of series [16] is Mus musculus. Briefly: Effect of compound on total white blood cell count in BDG1 male mice, after intraperitoneal administration at a dose of 2.98 mg/kg on day 7. The class given is functional. In short, it runs like this: as §1
Series [17] has as its system Mus musculus. The experiment in a line: Effect of compound on total white blood cell count in BDG1 male mice, after intraperitoneal administration at a dose of 3.98 mg/kg on day 5. The series is classed as functional. In short, it runs like this: as §1
In series [18] the test system is Mus musculus. The experiment in a line: Effect of compound on total white blood cell count in BDG1 male mice, after intraperitoneal administration at a dose of 2.24 mg/kg on day 5. The series is classed as functional. The essentials: as §1
Series [19] has as its system Mus musculus. Briefly: Effect of compound on total white blood cell count in BDG1 male mice, after intraperitoneal administration at a dose of 5.3 mg/kg on day 7. The series is classed as functional. In short, it runs like this:
as §4

For series [20], the system named is Mus musculus. The experiment in a line: Effect of compound on total white blood cell count in BDG1 male mice, after intraperitoneal administration at a dose of 2.98 mg/kg on day 3. The class given is functional. The essentials:
as §1

Series [21] concerns Mus musculus. Briefly: Effect of compound on total white blood cell count in BDG1 male mice, after intraperitoneal administration at a dose of 5.3 mg/kg on day 3. The class given is functional. In short, it runs like this:
as §4

The subject of series [22] is Mus musculus. Briefly: Antitumor activity against P-388 murine leukemia cells in CDF1 female mice after intraperitoneal administration at the specified optimal dose of 3.2 mg/kg. The class given is functional.
Series [23] relates to Mus musculus. Briefly: Minimum effective dose that show activity against P-388 murine leukemia cells in CDF1 female mice, after intraperitoneal administration (optimal dose is 3.2 mg/kg). The class given is functional. The following applies: P388, ip, read-out: MED. The essentials:
as §2

Data on two compounds can be found in ChEMBL document CHEMBL1121685, “Development of new mitomycin C and porfiromycin analogues” (J Med Chem, 1981).

Usually T/C stands for the ratio of treated to control. `COC12[C@@H]3N[C@@H]3CN1C1=C(C(=O)C(NCc3cccs3)=C(C)C1=O)[C@@H]2COC(N)=O` (some centres undefined): the Change with Mus musculus [1] is -33%; in the series on Mus musculus [2], -2%; with Mus musculus [3] it was -11%; in the series on Mus musculus [5], -5%; in the series on Mus musculus [6] it was -32%; in the series with Mus musculus [8], -26%. The selectivity ratio in series [4] stood at 4. The compound further registered a T/C in the series on Mus musculus [7] of 167%. The minimal effective dose in the series on Mus musculus [9] turned out to be 3.2 mg/kg.

`COC12[C@@H](COC(N)=O)C3=C(C(=O)C(C)=C(N4CC4)C3=O)N1C[C@@H]1[C@H]2N1C` (some centres undefined): the Change in the series on Mus musculus [10] is recorded as 1%; in the series with Mus musculus [11] it was 7%; in the series on Mus musculus [12], 39%; in the series with Mus musculus [13], -20%; in the series on Mus musculus [14] it was -12.3%; in the series with Mus musculus [15], 25%. For the same compound, the Change is given as 31% in the series on Mus musculus [16]; -17% with Mus musculus [17]; 11% with Mus musculus [18]; -13% with Mus musculus [19]; 5% in the series with Mus musculus [20]; -15% with Mus musculus [21]. Besides, in [4], the selectivity ratio turned out to be 16. The compound further yielded a T/C in the series on Mus musculus [22] of 248%. For the same compound, in the series with Mus musculus [23], the minimal effective dose turned out to be 0.2 mg/kg.
